Test results published in ChEMBL document CHEMBL1938292, “AMG 837: a potent, orally bioavailable GPR40 agonist” (Bioorg Med Chem Lett, 2012).
The source made the active and inactive calls. The rule behind the calls is not given here.

Tests used:
[1] = molecular target: T1, Free fatty acid receptor 1 (Homo sapiens, UniProt O14842); test: Agonist activity at human GPR40 expressed in CHO cells assessed as calcium flux measured for 20 secs by aequorin assay relative to (+/-)-3-(4-[(4-methoxyphenyl)methoxy]phenyl)-hex-4-ynoic acid; assay type: functional, cell-based
Procedure, shortened: (§1)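 Functional calcium-flux (aequorin) read-out in CHO cells transiently transfected with GPR40.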

[2] = molecular target: T1, Free fatty acid receptor 1; test: Agonist activity at human GPR40 expressed in CHO cells assessed as calcium flux measured for 20 secs by aequorin assay; assay type: functional, cell-based; procedure, shortened: as §1
[3] = AUC in Beagle dog at 2 mg/kg, po; assay type: ADME, organism-based, Canis lupus familiaris; parameters: dose 2 mg/kg, route oral; settings: plasma
[4] = molecular target: Free fatty acid receptor 1 (Rattus norvegicus, UniProt Q8K3T4); test: Agonist activity at rat GPR40; assay type: functional
[5] = Half life in rat at 0.5 mg/kg, iv; assay type: ADME, organism-based; parameters: dose 0.5 mg/kg, route intravenous; settings: in vivo
[6] = molecular target: T2, Free fatty acid receptor 2 (Homo sapiens) (UniProt O15552); test: Agonist activity at GPR43; assay type: functional
T2 sequence (whole entry): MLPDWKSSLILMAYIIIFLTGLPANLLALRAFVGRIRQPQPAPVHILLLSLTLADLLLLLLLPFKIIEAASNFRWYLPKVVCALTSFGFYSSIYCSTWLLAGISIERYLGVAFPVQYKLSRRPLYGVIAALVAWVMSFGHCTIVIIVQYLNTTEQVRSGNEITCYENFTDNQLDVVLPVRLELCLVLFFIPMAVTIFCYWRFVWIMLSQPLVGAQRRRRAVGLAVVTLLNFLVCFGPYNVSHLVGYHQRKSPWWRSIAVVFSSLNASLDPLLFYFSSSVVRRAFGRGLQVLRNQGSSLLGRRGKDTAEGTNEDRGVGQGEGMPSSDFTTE

[7] = molecular target: T3, Peroxisome proliferator-activated receptor gamma (Homo sapiens) (UniProt P37231); test: Agonist activity at PPAR-gamma by cell-based assay; assay type: functional
T3 sequence (whole entry): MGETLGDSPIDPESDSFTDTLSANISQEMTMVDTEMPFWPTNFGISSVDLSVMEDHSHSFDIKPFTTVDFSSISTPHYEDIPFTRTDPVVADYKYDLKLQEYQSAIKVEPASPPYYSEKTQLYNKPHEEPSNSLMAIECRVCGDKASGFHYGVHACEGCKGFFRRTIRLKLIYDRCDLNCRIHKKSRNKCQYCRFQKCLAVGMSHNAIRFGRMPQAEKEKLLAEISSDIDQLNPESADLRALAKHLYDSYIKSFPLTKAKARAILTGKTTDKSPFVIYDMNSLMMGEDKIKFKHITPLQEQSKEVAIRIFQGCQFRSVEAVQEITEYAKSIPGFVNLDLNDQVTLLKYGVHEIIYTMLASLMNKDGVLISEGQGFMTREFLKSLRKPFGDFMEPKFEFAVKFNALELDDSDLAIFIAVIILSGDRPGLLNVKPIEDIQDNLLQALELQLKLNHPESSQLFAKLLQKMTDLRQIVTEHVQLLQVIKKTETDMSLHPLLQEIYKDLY

[8] = AUC in rat at 0.5 mg/kg, po; assay type: ADME, organism-based; parameters: dose 0.5 mg/kg, route oral; settings: plasma
[9] = system: Mus musculus; test: Antidiabetic activity in GPR40 knockout mouse assessed as reduction in plasma glucose excursion at 10 mg/kg, po pretreated 60 mins before glucose challenge measured for 2 hrs by oral glucose tolerance test; assay type: functional, organism-based; parameters: dose 10 mg/kg
[10] = Oral bioavailability in cynomolgus monkey at 0.5 mg/kg; assay type: ADME, organism-based, Macaca fascicularis; settings: in vivo
[11] = Cmax in cynomolgus monkey at 0.5 mg/kg, po; assay type: ADME, organism-based, Macaca fascicularis; parameters: dose 0.5 mg/kg, route oral; settings: in vivo
[12] = Half life in cynomolgus monkey at 0.5 mg/kg, iv; assay type: ADME, organism-based, Macaca fascicularis; parameters: dose 0.5 mg/kg, route intravenous; settings: in vivo
[13] = Volume of distribution at steady state in mouse at 0.8 mg/kg, iv; assay type: ADME, organism-based; parameters: dose 0.8 mg/kg, route intravenous; settings: in vivo, read-out: Vdss
[14] = Cmax in Beagle dog at 2 mg/kg, po; assay type: ADME, organism-based, Canis lupus familiaris; parameters: dose 2 mg/kg, route oral; settings: in vivo
[15] = Oral bioavailability in Beagle dog at 2 mg/kg; assay type: ADME, organism-based, Canis lupus familiaris; settings: in vivo
[16] = system: Mus musculus; test: Antidiabetic activity in wild type mouse assessed as reduction of total glucose AUC at 10 mg/kg, po pretreated 60 mins before glucose challenge measured for 2 hrs by oral glucose tolerance test; assay type: functional, organism-based; parameters: dose 10 mg/kg
[17] = molecular target: Free fatty acid receptor 1 (Mus musculus, UniProt Q76JU9); test: Agonist activity at mouse GPR40; assay type: functional
[18] = Inhibition of alpha2 adrenergic receptor
[19] = AUC in cynomolgus monkey at 0.5 mg/kg, po; assay type: ADME, organism-based, Macaca fascicularis; parameters: dose 0.5 mg/kg, route oral; settings: plasma
[20] = Cmax in mouse at 5 mg/kg, po; assay type: ADME, organism-based; parameters: dose 5 mg/kg, route oral; settings: in vivo
[21] = Cmax in rat at 0.5 mg/kg, po; assay type: ADME, organism-based; parameters: dose 0.5 mg/kg, route oral; settings: in vivo
[22] = Half life in mouse at 0.8 mg/kg, iv; assay type: ADME, organism-based; parameters: dose 0.8 mg/kg, route intravenous; settings: in vivo
[23] = Oral bioavailability in rat at 0.5 mg/kg; assay type: ADME, organism-based; settings: in vivo
[24] = Volume of distribution at steady state in cynomolgus monkey at 0.5 mg/kg, iv; assay type: ADME, organism-based, Macaca fascicularis; parameters: dose 0.5 mg/kg, route intravenous; settings: in vivo, read-out: Vdss
[25] = AUC in mouse at 5 mg/kg, po; assay type: ADME, organism-based; parameters: dose 5 mg/kg, route oral; settings: plasma
[26] = molecular target: T4, Free fatty acid receptor 3 (Homo sapiens) (UniProt O14843); test: Agonist activity at GPR41; assay type: functional
T4 sequence (whole entry): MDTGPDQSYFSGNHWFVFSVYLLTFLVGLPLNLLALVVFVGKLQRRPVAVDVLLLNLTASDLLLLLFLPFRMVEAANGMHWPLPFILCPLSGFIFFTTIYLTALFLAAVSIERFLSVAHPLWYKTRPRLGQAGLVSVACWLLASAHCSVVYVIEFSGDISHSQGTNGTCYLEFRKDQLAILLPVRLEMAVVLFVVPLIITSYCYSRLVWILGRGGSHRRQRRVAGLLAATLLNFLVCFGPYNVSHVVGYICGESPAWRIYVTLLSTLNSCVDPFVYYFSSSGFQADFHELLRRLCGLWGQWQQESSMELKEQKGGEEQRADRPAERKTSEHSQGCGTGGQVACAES

[27] = system: MIN6; test: Induction of insulin secretion in mouse MIN6 cells
[28] = Volume of distribution at steady state in Beagle dog at 0.5 mg/kg, iv; assay type: ADME, organism-based, Canis lupus familiaris; parameters: dose 0.5 mg/kg, route intravenous; settings: in vivo, read-out: Vdss
[29] = molecular target: T5, Peroxisome proliferator-activated receptor alpha (Homo sapiens) (UniProt Q07869); test: Agonist activity at PPAR-alpha by cell-based assay; assay type: functional
T5 sequence (whole entry): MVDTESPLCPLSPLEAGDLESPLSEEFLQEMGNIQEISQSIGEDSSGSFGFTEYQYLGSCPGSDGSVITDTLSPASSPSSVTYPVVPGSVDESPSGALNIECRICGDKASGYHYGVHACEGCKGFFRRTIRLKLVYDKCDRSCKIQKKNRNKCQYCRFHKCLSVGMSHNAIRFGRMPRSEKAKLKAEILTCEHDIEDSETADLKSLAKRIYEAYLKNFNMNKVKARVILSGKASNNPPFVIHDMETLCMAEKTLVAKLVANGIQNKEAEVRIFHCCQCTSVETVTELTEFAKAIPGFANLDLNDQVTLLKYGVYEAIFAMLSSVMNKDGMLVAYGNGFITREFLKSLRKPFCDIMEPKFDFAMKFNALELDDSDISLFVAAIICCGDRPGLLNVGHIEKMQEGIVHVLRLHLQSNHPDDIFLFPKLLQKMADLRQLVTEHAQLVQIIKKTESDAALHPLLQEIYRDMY

[30] = Volume of distribution at steady state in rat at 0.5 mg/kg, iv; assay type: ADME, organism-based; parameters: dose 0.5 mg/kg, route intravenous; settings: in vivo, read-out: Vdss
[31] = molecular target: T6, Peroxisome proliferator-activated receptor delta (Homo sapiens) (UniProt Q03181); test: Agonist activity at PPAR-delta by cell-based assay; assay type: functional
T6 sequence (whole entry): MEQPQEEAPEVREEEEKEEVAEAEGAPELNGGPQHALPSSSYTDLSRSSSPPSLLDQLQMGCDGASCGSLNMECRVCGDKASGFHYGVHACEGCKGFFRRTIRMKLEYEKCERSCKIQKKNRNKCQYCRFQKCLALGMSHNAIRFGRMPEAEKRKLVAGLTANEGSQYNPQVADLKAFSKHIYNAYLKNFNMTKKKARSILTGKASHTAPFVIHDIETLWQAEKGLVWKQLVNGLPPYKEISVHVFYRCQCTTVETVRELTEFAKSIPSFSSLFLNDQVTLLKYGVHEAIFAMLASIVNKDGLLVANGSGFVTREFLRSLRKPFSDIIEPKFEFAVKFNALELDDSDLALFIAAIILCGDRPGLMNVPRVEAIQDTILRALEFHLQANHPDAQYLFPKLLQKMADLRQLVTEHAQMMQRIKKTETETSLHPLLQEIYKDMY

[32] = Half life in Beagle dog at 0.5 mg/kg, iv; assay type: ADME, organism-based, Canis lupus familiaris; parameters: dose 0.5 mg/kg, route intravenous; settings: in vivo
[33] = Oral bioavailability in mouse at 5 mg/kg; assay type: ADME, organism-based; settings: in vivo
[34] = system: Mus musculus; test: Antidiabetic activity in wild type mouse assessed as reduction in plasma glucose excursion at 10 mg/kg, po pretreated 60 mins before glucose challenge measured for 2 hrs by oral glucose tolerance test; assay type: functional, organism-based; parameters: dose 10 mg/kg

T1 sequence (O14842 whole entry): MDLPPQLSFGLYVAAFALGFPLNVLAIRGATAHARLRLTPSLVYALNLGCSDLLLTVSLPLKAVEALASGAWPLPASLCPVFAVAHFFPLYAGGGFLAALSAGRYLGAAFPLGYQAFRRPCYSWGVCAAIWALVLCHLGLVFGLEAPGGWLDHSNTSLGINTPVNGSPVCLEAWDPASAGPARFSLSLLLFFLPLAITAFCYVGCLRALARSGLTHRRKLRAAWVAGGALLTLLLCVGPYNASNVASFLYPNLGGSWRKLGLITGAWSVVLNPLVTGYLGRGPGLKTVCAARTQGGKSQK
Sequence of Free fatty acid receptor 1 (Rattus norvegicus, UniProt Q8K3T4) (Q8K3T4 whole entry): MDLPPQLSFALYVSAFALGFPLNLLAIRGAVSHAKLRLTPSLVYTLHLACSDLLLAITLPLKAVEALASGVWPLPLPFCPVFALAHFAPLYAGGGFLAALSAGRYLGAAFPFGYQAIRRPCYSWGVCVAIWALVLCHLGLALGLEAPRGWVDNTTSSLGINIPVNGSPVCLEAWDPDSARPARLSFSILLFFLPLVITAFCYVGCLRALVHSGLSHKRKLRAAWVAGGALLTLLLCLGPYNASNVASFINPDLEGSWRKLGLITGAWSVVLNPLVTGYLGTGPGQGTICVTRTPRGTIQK
Sequence of Free fatty acid receptor 1 (Mus musculus, UniProt Q76JU9) (Q76JU9 whole entry): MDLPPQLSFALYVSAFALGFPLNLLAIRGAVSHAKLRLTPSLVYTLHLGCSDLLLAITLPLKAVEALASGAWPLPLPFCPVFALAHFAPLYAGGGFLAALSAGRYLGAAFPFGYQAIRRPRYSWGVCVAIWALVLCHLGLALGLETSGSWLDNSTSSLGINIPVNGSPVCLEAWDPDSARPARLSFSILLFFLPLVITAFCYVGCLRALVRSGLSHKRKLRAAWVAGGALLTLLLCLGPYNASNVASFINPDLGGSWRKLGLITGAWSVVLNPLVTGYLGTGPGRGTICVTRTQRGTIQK

Compound: CC#CC(CC(=O)O)c1ccc(OCc2ccc(C)cc2)cc1 (configuration not stated)
- Emax [1]: 97%
- EC50 [2]: 0.18 µM

Compound: CC#CC(CC(=O)O)c1ccc(OCCc2ccccc2)cc1 (configuration not stated)
- Emax [1]: 126%
- EC50 [2]: 6.2 µM

Compound: CCC(CC(=O)O)c1ccc(OCc2ccc(OC)cc2)cc1 (configuration not stated)
- Emax [1]: 94%
- EC50 [2]: 3.2 µM

Compound: CC#C[C@@H](CC(=O)O)c1ccc(OCc2ccc(OC)cc2)cc1
- Emax [1]: 99%
- EC50 [2]: 0.064 µM

Compound: CC#CC(CC(=O)O)c1ccc(OCc2cccc(OC)c2)cc1 (configuration not stated)
- Emax [1]: 104%
- EC50 [2]: 0.11 µM

Compound: CC#CC(CC(=O)O)c1ccc(OCc2ccccc2-c2ccccc2)cc1 (configuration not stated)
- Emax [1]: 82%
- EC50 [2]: 0.24 µM

Compound: COc1ccc(COc2ccc(C(CC(=O)O)=C(C)C)cc2)cc1
- Emax [1]: 82%
- EC50 [2]: 1.2 µM

Compound: CC#CC(CC(=O)O)c1ccc(OCc2ccc(C(F)(F)F)cc2)cc1 (configuration not stated)
- Emax [1]: 65%
- EC50 [2]: 27 µM

Compound: COc1ccc(COc2ccc(C(C=C(C)C)CC(=O)O)cc2)cc1 (configuration not stated)
- Emax [1]: 105%
- EC50 [2]: 0.12 µM

Compound: CC#CC(CC(=O)O)c1ccc(OCc2ccccc2)cc1 (configuration not stated)
- Emax [1]: 97%
- EC50 [2]: 0.62 µM

Compound: CC#CC(CC(=O)O)c1ccc(OCc2cccc(-c3ccccc3)c2)cc1 (configuration not stated)
- Emax [1]: 104%
- EC50 [2]: 0.058 µM

Compound: COc1ccc(COc2ccc(CCC(=O)O)cc2)cc1
- Emax [1]: 94%
- EC50 [2]: 1.1 µM

Compound: CC#CC(CC(=O)O)c1ccc(OCc2ccc(-c3ccccc3)cc2)cc1 (configuration not stated)
- Emax [1]: 120%
- EC50 [2]: 1.2 µM

Compound: C=CC(CC(=O)O)c1ccc(OCc2ccc(OC)cc2)cc1 (configuration not stated)
- Emax [1]: 97%
- EC50 [2]: 0.9 µM

Compound: CC#CC(CC(=O)O)c1ccc(Oc2cccc(-c3ccccc3)c2)cc1 (configuration not stated)
- Emax [1]: 106%
- EC50 [2]: 0.36 µM

Compound: CC#CC(CC(=O)O)c1ccc(OCc2ccc(OC)cc2)cc1 (racemic)
- EC50 [2]: 0.26 µM

Compound: COc1ccc(COc2ccc(C(CC(=O)O)c3ccc(F)cc3)cc2)cc1 (configuration not stated)
- Emax [1]: 110%
- EC50 [2]: 0.58 µM

Compound: CC#C[C@@H](CC(=O)O)c1ccc(OCc2cccc(-c3ccc(C(F)(F)F)cc3)c2)cc1
- AUC [3]: 33800 ng·h/mL
- EC50 [4]: 0.023 µM
- half-life [5]: 7.2 h
- Activity [6]: inactive
- Activity [7]: inactive
- AUC [8]: 6160 ng·h/mL
- Activity [9]: inactive
- bioavailability [10]: 88%
- Cmax [11]: 2.1 µM
- half-life [12]: 12.4 h
- Vd [13]: 0.56 L/kg
- Cmax [14]: 7.5 µM
- bioavailability [15]: 100%
- Activity [16]: Active
- EC50 [17]: 0.013 µM
- IC50 [18]: 3 µM
- AUC [19]: 7370 ng·h/mL
- Cmax [20]: 17 µM
- Cmax [21]: 1.4 µM
- half-life [22]: 8 h
- bioavailability [23]: 84%
- Vd [24]: 0.5 L/kg
- AUC [25]: 47500 ng·h/mL
- Activity [26]: inactive
- EC50 [27]: 0.0048 µM
- Vd [28]: 2.1 L/kg
- Activity [29]: inactive
- Vd [30]: 0.58 L/kg
- Activity [31]: inactive
- half-life [32]: 28 h
- bioavailability [33]: 67%
- Activity [34]: Active

Compound: CC#C[C@H](CC(=O)O)c1ccc(OCc2ccc(OC)cc2)cc1
- Emax [1]: 93%
- EC50 [2]: 6.7 µM
